Results from different studies.
Protocols differ between the studies behind these lines.
Cell line: PC-3
Read-out: cell growth or viability

| Structure (SMILES) | assay | setting | inhibition |
| --- | --- | --- | --- |
| COc1cc(CNC(=O)CCCC/C=C/C(C)C)ccc1O | SRB | 10 µM | 19% |
| COc1ccc(C(=O)/C=C/c2ccccc2Br)cc1S(N)(=O)=O | SRB | 10 µM | 79% |
| O=C(CN1C(=O)/C(=C/c2ccccc2)SC1=S)Nc1ccccc1 | MTT | 10 µM | 43.8% |
| COc1ccc(C(=O)/C=C/c2cc3c(cc2Br)OCO3)cc1S(N)(=O)=O | SRB | 10 µM | 98% |
| O=C(CN1C(=O)/C(=C/C2CC2)SC1=S)Nc1ccccc1 | MTT | 10 µM | 24.1% |
| CC(=O)c1cccc(NC(=O)C2CCCN(C(=O)c3cc(C(F)(F)F)cc(C(F)(F)F)c3)C2)c1 (stereo not drawn) | WST-1 | 100 µM | 0% |
| O=C(CN1C(=O)/C(=C/c2ccc(F)cc2)SC1=S)Nc1ccccc1 | MTT | 10 µM | 27.7% |
| CCc1cccc(NC(=O)C2CCCN(C(=O)c3cc(C(F)(F)F)cc(C(F)(F)F)c3)C2)c1 (stereo not drawn) | WST-1 | 100 µM | 0% |
| O=C(CN1C(=O)/C(=C/c2ccc(Cl)cc2)SC1=S)Nc1ccccc1 | MTT | 10 µM | 32.3% |
| O=C(Nc1cccc(Cc2ccccc2)c1)C1CCCN(C(=O)c2cccc(-c3ccco3)c2)C1 (stereo not drawn) | WST-1 | 100 µM | 0% |
| COc1ccc(C(=O)/C=C/c2cccc(Cl)c2Cl)cc1S(N)(=O)=O | SRB | 10 µM | 95% |
| Cn1cnnc1-c1cccc(NC(=O)C2CCCN(C(=O)c3cc(C(F)(F)F)cc(C(F)(F)F)c3)C2)c1 (stereo not drawn) | WST-1 | 100 µM | 0% |
| COc1ccc(C(=O)/C=C/c2cccc(Cl)c2)cc1S(N)(=O)=O | SRB | 10 µM | 68% |
| COc1cccc(NC(=O)CN2C(=O)/C(=C/c3cccs3)SC2=S)c1 | MTT | 10 µM | 7.28% |
| O=C(Nc1cccc(Cc2ccccc2)c1)C1CCCN(C(=O)c2cc(C(F)(F)F)cc(C(F)(F)F)c2)C1 (stereo not drawn) | WST-1 | 100 µM | 0% |
